Measurements as given in article PMC3378255 (ACS chemical neuroscience, 2012).
Where two headings read alike, the source gives them in different places.

How the values were obtained:
[1] = tested on: 44 GPCR and other molecular targets; assay: PDSP binding assay panel of 44 GPCR and other molecular targets
In short: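 The Psychoactive Drug Screening Program ran radioligand binding assays across 44 GPCR and other targets. Test compounds were first screened at a single 10 μM concentration. Those showing significant activity then went to Ki determination.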

[2] = Plasma protein binding, mouse; assay type: in vitro ADME
KOR = KOR (Homo sapiens, UniProt P41145); assay: PDSP radioligand binding assay, KOR
[3] = Plasma protein binding, human; assay type: in vitro ADME; conditions: for bound to both human and mouse plasma: human and mouse plasma together; for plasma protein binding (% Bound): human
[4] = tested on: Fa2N-4 immortalized human hepatocytes; assay: Hepatic toxicity; assay type: cell-based; conditions: in words
[5] = mouse, microsomes, 1 h

KOR, sequence (P41145 whole entry): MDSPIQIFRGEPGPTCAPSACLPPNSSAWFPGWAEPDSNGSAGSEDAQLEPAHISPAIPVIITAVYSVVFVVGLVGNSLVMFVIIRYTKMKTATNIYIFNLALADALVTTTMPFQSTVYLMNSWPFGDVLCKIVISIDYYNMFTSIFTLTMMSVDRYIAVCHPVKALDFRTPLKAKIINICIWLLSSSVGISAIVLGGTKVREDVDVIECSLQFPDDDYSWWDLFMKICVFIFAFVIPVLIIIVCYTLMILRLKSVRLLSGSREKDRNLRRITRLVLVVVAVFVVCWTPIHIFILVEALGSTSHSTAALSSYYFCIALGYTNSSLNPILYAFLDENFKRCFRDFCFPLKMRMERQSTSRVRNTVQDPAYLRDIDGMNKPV

PAMPA Pe | hepatic microsome stability [5] | PAMPA Pe (pH 7.4) | SMILES | affinity across the PDSP assay panel ([1]; in words, concentrations up to 10,000 nM) | plasma protein binding (% Bound) ([2]; 1µM) | plasma protein binding (% Bound) ([2]; 10µM) | Ki (KOR) | bound to both human and mouse plasma [3] | plasma protein binding (% Bound) ([3]; 1µM) | plasma protein binding (% Bound) ([3]; 10µM) | toxicity toward human hepatocytes [4] | Ki ([1]; read-out: Ki values for 11 non-opioid targets, weak binding affinity, PDSP panel)
– | – | – | O=C(c1ccccn1)N(Cc1cccs1)C1(C(=O)NC2CCCCC2)CCCCC1 [1{1}, N-(1-(Cyclohexylcarbamoyl)cyclohexyl)-N-(thiophen-2-ylmethyl)picolinamide] | affinity only for the opioid receptors | 94.05 % Bound | 90.70 % Bound | 0.0006 µM | 90–99% | 99.59 % Bound | 99.07 % Bound | significant toxicity | –
– | – | – | Clc1ccc(CSc2nnc(-c3ccccn3)n2Cc2ccco2)cc1Cl [2{8}] | – | 99.80 % Bound | 99.64 % Bound | – | 90–99% | 99.75 % Bound | 99.80 % Bound | – | 1 to 10 µM
1710–1940 ×10^−6 cm/s | – | – | Cc1ccc(S(=O)(=O)NCc2ccc(C(=O)NCCN(Cc3ccccc3)C(C)C)cc2)cc1 [3{1}, N-(2-(Benzyl(isopropyl)amino)ethyl)-4-((4-methylphenylsulfonamido)methyl)benzamide] | – | 98.90 % Bound | 98.92 % Bound | – | 90–99% | 99.67 % Bound | 99.73 % Bound | – | –
2.7e-05 cm/s | 7.3 % remaining | 0.000757 cm/s | COc1ccc(N2CCN(CCCNC(=O)Cn3c(=O)c4cccn4c4c(C)ccnc43)CC2)cc1 [4{13}, N-(3-(4-(4-Methoxyphenyl)piperazin-1-yl)propyl)-2-(1-methyl-6-oxopyrido[2,3-e]pyrrolo[1,2-a]pyrazin-5(6H)-yl)acetamide] | – | 88.46 % Bound | 80.07 % Bound | – | 80–94% | 93.96 % Bound | 88.54 % Bound | – | –
